Results on 4 compounds are retold here after ChEMBL document CHEMBL4706770, “SD-91 as A Potent and Selective STAT3 Degrader Capable of Achieving Complete and Long-Lasting Tumor Regression” (ACS Med Chem Lett, 2021).

For experiment [1], the target named is T1, Signal transducer and activator of transcription 5A (Homo sapiens) (UniProt P42229).
T1 sequence (whole entry): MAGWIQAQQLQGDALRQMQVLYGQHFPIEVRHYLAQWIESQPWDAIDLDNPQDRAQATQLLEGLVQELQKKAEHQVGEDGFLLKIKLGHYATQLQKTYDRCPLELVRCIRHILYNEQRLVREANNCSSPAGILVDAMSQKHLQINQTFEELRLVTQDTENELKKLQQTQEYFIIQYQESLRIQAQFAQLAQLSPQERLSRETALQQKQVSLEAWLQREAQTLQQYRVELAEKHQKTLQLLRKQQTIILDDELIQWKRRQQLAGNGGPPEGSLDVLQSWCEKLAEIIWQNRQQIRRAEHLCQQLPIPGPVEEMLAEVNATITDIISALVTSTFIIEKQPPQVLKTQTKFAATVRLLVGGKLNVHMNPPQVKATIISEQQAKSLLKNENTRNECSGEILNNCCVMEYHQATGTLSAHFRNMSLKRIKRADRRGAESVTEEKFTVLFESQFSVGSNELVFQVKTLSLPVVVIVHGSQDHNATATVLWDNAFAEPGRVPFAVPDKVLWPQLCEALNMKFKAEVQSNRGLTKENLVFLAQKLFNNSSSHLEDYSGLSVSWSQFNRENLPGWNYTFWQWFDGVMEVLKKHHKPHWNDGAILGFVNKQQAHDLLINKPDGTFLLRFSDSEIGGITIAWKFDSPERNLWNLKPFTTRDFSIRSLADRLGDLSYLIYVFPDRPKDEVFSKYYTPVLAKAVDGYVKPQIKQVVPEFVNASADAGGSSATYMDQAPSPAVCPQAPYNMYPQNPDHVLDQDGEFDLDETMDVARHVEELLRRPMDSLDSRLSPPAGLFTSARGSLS
In words: Induction of STAT5 degradation in human MOLM16 cells at 0.25 to 100 uM incubated for 4 hrs by Western blot analysis. It counts as cell-based. The note with it: dose 0.25-100 µM. In short, it runs like this:
(§1)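 Cells treated 4 h with compounds across 25 nM to 100 μM; STAT proteins detected by Western blot with GAPDH as loading control; STAT3 DC50 estimated by densitometry of STAT3 relative to GAPDH. Applies to MOLM-16 for all STATs, and to SU-DHL-1 and SUP-M2 for STAT3.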

For experiment [2], the target named is T1, Signal transducer and activator of transcription 5A (Homo sapiens). Kind of experiment: Induction of STAT5 degradation in human SU-DHL-1 cells at 0.25 to 100 uM incubated for 14 hrs by Western blot analysis. It counts as cell-based. The note with it: dose 0.25-100 µM.
In experiment [3] the target is T2, Signal transducer and activator of transcription 6 (Homo sapiens) (UniProt P42226).
T2 sequence (whole entry): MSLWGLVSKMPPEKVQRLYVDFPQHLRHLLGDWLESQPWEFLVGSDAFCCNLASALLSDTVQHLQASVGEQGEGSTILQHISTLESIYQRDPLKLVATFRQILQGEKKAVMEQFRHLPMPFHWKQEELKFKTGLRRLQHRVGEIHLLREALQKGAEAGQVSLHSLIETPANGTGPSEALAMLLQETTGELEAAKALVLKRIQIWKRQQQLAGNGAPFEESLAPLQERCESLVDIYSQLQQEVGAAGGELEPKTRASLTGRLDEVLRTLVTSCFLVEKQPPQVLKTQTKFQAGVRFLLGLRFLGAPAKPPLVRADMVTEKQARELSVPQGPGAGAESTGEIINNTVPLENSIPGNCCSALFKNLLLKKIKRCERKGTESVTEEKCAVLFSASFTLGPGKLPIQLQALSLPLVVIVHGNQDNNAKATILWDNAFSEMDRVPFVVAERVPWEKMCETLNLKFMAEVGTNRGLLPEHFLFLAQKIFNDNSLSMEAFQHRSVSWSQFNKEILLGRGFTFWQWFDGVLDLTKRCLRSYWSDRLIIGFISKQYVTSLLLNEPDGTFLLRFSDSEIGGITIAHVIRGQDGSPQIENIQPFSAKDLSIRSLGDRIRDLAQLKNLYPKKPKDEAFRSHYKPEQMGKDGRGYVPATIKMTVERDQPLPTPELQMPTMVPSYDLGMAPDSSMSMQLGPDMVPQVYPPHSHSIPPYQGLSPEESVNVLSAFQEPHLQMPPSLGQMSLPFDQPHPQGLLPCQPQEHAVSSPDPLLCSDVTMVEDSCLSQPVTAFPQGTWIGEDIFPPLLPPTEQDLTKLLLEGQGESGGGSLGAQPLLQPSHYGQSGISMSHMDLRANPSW
In words: Induction of STAT6 degradation in human SU-DHL-1 cells at 0.25 to 100 uM incubated for 14 hrs by Western blot analysis. It counts as cell-based. The settings on record: dose 0.25-100 µM. (A western blot detects proteins with antibodies after separation by electrophoresis.)

The target in experiment [4] is Signal transducer and activator of transcription 2 (Homo sapiens, UniProt P52630). In words: Induction of STAT2 degradation in human SU-DHL-1 cells at 0.25 to 100 uM incubated for 14 hrs by Western blot analysis. The experiment is classed as cell-based. The note with it: dose 0.25-100 µM. Summed up: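 SU-DHL-1 or SUP-M2 cells treated over 25 nM to 100 μM. STAT family proteins assessed by Western blot.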

In experiment [5] the target is T2, Signal transducer and activator of transcription 6 (Homo sapiens). Kind of experiment: Induction of STAT6 degradation in human SUP-M2 cells at 0.25 to 100 uM incubated for 14 hrs by Western blot analysis. It counts as cell-based. The settings on record: SUPM2, dose 0.25-100 µM.
For experiment [6] the target is unchanged. In words: Induction of STAT6 degradation in human MOLM16 cells at 0.25 to 100 uM incubated for 4 hrs by Western blot analysis. It counts as cell-based. The note with it: dose 0.25-100 µM. In short, it runs like this: as §1
The nature of experiment [7]: Antiproliferative activity against human SUP-M2 cells assessed as cell growth inhibition incubated for 4 days by CellTiter-Glo asssay. It counts as functional, cell-based, SUPM2. The settings on record: SUP-M2, 96 h. Summed up: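 Growth inhibition tested in MOLM-16 acute leukemia and SU-DHL-1 and SUP-M2 lymphoma cell lines.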
In general terms: Cellular ATP, detected with luciferase, serves as a proxy for viable cell number.

Calls of active or inactive are those of the source. No cut-off for these calls is given here.

Sequence of Signal transducer and activator of transcription 2 (P52630 whole entry): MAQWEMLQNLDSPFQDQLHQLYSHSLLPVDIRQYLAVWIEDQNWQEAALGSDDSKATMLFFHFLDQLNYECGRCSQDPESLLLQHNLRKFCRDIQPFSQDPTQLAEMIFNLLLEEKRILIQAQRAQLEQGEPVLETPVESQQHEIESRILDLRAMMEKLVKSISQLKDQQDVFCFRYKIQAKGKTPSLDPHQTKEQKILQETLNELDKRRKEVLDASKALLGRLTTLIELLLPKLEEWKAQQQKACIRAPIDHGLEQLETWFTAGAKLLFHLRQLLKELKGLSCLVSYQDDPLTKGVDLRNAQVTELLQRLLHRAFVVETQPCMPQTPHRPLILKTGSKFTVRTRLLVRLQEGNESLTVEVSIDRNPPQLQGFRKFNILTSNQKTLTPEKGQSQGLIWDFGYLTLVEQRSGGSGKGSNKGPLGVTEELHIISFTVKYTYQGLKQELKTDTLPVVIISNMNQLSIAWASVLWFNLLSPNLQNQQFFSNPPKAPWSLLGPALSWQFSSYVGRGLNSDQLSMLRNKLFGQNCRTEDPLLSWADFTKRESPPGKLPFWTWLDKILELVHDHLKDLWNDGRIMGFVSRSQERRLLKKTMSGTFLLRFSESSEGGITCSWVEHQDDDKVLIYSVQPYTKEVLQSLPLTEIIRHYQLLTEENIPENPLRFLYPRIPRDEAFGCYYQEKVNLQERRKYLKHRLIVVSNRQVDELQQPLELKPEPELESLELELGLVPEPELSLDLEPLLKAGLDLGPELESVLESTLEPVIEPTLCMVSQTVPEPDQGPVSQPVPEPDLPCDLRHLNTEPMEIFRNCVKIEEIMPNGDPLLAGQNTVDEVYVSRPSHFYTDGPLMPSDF

On to `CC(=O)N1CC[C@H]2CC[C@@H](C(=O)N[C@@H](CCC(N)=O)C(=O)NC(c3ccccc3)c3ccccc3)N2C(=O)[C@@H](NC(=O)c2cc3cc(C(F)(F)P(=O)(O)O)ccc3[nH]2)C1`, for which the outcome in experiment [1], in experiment [2], in experiment [3], in experiment [4], in experiment [5] and in experiment [6] was inactive. Moreover, the IC50 in experiment [7] was greater than 10000 nM.
Take `CC(=O)N1CC[C@H]2CC[C@@H](C(=O)N[C@@H](CCC(N)=O)C(=O)NC(c3ccccc3)c3ccccc3)N2C(=O)[C@@H](NC(=O)c2cc3cc(C(=O)P(=O)(O)O)ccc3[nH]2)C1`: the outcome in experiment [1], in experiment [2], in experiment [3], in experiment [4], in experiment [5] and in experiment [6] was inactive. Besides, the IC50 in experiment [7] was greater than 10000 nM.
Consider `NC(=O)CC[C@H](NC(=O)[C@@H]1CC[C@@H]2CCN(C(=O)CCCCCC#Cc3cccc4c3CN(C3CCC(=O)NC3=O)C4=O)C[C@H](NC(=O)c3cc4cc(C(=O)P(=O)(O)O)ccc4[nH]3)C(=O)N21)C(=O)NC(c1ccccc1)c1ccccc1` (some centres not stated), for which the outcome in experiment [1], in experiment [2], in experiment [3], in experiment [4], in experiment [5] and in experiment [6] was inactive. For the same compound, the IC50 in experiment [7] came out at 460 nM.
Take `NC(=O)CC[C@H](NC(=O)[C@@H]1CC[C@@H]2CCN(C(=O)CCCCCC#Cc3cccc4c3CN(C3CCC(=O)NC3=O)C4=O)C[C@H](NC(=O)c3cc4cc(C(F)(F)P(=O)(O)O)ccc4[nH]3)C(=O)N21)C(=O)NC(c1ccccc1)c1ccccc1` (some centres not stated): in experiment [7], the IC50 is 530 nM.

Broadly, the IC50 is the concentration at which inhibition is half-maximal.
